Assays:
Assay type in all cases: in vivo, C57BL/6J mice
[1] = Brain pharmacokinetics after a single 1 mg/kg dose; conditions: for Cmax / MRT last / Tmax / k el: C57BL/6J, mouse, 1 mg/kg; for brain drug targeting efficiency: from zero-infinity predicted AUC values
How it was run: (§1)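 Anaesthetized (zolazepam/xylazine i.p.) male C57BL/6J mice, n = 4 per time point, were dosed 1 mg/kg by i.v., s.c., i.p. or gavage. At 2.5–90 min, after cardiac blood sampling, they were transcardially perfused with saline. Brain and spinal cord were homogenized in equal weight-volume water, spiked with internal standard, deproteinized 1:3 with cold acetonitrile and quantified by LC–MS/MS. Per-time-point means were fitted with a two-compartment model.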

[2] = Spinal cord pharmacokinetics after a single 1 mg/kg dose; conditions: for Cmax / MRT last / Tmax / k el: C57BL/6J, mouse, 1 mg/kg; for spinal cord drug targeting efficiency: from zero-infinity predicted AUC values
How it was run: as §1

[3] = Plasma pharmacokinetics after a single 1 mg/kg dose; conditions: for AUC / MRT last / k el: C57BL/6J, mouse, 1 mg/kg
How it was run: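 Male C57BL/6J mice (10–12 weeks; n = 4 per time point) under i.p. zolazepam 50 mg/kg plus xylazine 12 mg/kg received 1 mg/kg in 5% dextrose (37 °C) by tail-vein i.v., s.c., i.p. or gavage. Terminal cardiac-puncture blood was taken into EDTA at 2.5–90 min. Plasma was spiked with internal standard, acetonitrile-deproteinized and measured by LC–MS/MS. Mean levels were fitted two-compartmentally, with AUC by linear trapezoidal rule.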

[4] = brain, i.p. 1 mg/kg single dose
[5] = brain, i.v. 1 mg/kg single dose
[6] = brain, p.o. 1 mg/kg single dose
[7] = brain, s.c. 1 mg/kg single dose
[8] = spinal cord, i.p. 1 mg/kg single dose
[9] = spinal cord, i.v. 1 mg/kg single dose
[10] = spinal cord, p.o. 1 mg/kg single dose
[11] = spinal cord, s.c. 1 mg/kg single dose

## CC(=O)N[C@@H](Cc1ccccc1)C(=O)N[C@H]1CCCNC(=O)[C@H](CCCNC(=N)N)NC(=O)[C@H](Cc2c[nH]c3ccccc23)NC(=O)[C@@H](CC2CCCCC2)NC(=O)[C@@H]2CCCN2C1=O [PMX53, Ac-Phe-[Orn-Pro-dCha-Trp-Arg]]
[1]; brain, ip
  Cmax: 48.1 ng/g
  MRT last: 40.8 min
  Tmax: 10.4 min
  k el: 0.0002 s⁻¹
[1]; brain, iv
  Cmax: 74.1 ng/g
  MRT last: 42 min
  k el: 0.0001 s⁻¹
[1]; brain, po
  Cmax: 77 ng/g
  MRT last: 40.8 min
  Tmax: 14.9 min
  k el: 0.000122 s⁻¹
[1]; brain, sc
  Cmax: 120 ng/g
  MRT last: 42 min
  Tmax: 19.9 min
  k el: 0.000189 s⁻¹
[1]; [4]
  Alpha (hybrid first-order rate constant, distribution phase): 9.22 h⁻¹
  Beta (hybrid first-order rate constant, elimination phase): 0.30 h⁻¹
  CLD2_F (apparent total clearance of the drug after administration): 25.61 ng/(min ng/g)
  CL_F (apparent total body clearance of the drug): 3.77 ng/(min ng/g)
  K01 (absorption rate constant): 9.06 h⁻¹
  K12 (distribution rate constant): 4.92 h⁻¹
  K21 (redistribution rate constant): 3.87 h⁻¹
  V1_F (apparent volume of central compartment): 0.31 μg/(ng/g)
  V2_F (apparent volume of peripheral compartment): 0.40 μg/(ng/g)
[1]; [5]
  Alpha (hybrid first-order rate constant, distribution phase): 35.52 h⁻¹
  Beta (hybrid first-order rate constant, elimination phase): 0.20 h⁻¹
  CLD2_F (apparent total clearance of the drug after administration): 107.59 ng/(min ng/g)
  CL_F (apparent total body clearance of the drug): 2.43 ng/(min ng/g)
  K12 (distribution rate constant): 15.95 h⁻¹
  K21 (redistribution rate constant): 19.41 h⁻¹
  V1_F (apparent volume of central compartment): 0.40 μg/(ng/g)
  V2_F (apparent volume of peripheral compartment): 0.33 μg/(ng/g)
  Vss (apparent volume of distribution at a steady state): 0.74 μg/(ng/g)
[1]; [6]
  Alpha (hybrid first-order rate constant, distribution phase): 1.68 h⁻¹
  Beta (hybrid first-order rate constant, elimination phase): 0.26 h⁻¹
  CLD2_F (apparent total clearance of the drug after administration): 2.68 ng/(min ng/g)
  CL_F (apparent total body clearance of the drug): 2.28 ng/(min ng/g)
  K01 (absorption rate constant): 11.20 h⁻¹
  K12 (distribution rate constant): 0.51 h⁻¹
  K21 (redistribution rate constant): 0.99 h⁻¹
  V1_F (apparent volume of central compartment): 0.31 μg/(ng/g)
  V2_F (apparent volume of peripheral compartment): 0.16 μg/(ng/g)
[1]; [7]
  Alpha (hybrid first-order rate constant, distribution phase): 3.48 h⁻¹
  Beta (hybrid first-order rate constant, elimination phase): 0.41 h⁻¹
  CLD2_F (apparent total clearance of the drug after administration): 2.91 ng/(min ng/g)
  CL_F (apparent total body clearance of the drug): 1.75 ng/(min ng/g)
  K01 (absorption rate constant): 5.81 h⁻¹
  K12 (distribution rate constant): 1.13 h⁻¹
  K21 (redistribution rate constant): 2.07 h⁻¹
  V1_F (apparent volume of central compartment): 0.15 μg/(ng/g)
  V2_F (apparent volume of peripheral compartment): 0.08 μg/(ng/g)
[1]; i.p. 1 mg/kg
  brain drug targeting efficiency: 0.71
[1]; p.o. 1 mg/kg
  brain drug targeting efficiency: 8.21
[1]; s.c. 1 mg/kg
  brain drug targeting efficiency: 1.37
[2]; spinal cord, ip
  Cmax: 71.3 ng/g
  MRT last: 37.2 min
  Tmax: 11.9 min
  k el: 0.000242 s⁻¹
[2]; spinal cord, iv
  Cmax: 130 ng/g
  MRT last: 41.4 min
  k el: 0.000111 s⁻¹
[2]; spinal cord, po
  Cmax: 75.9 ng/g
  MRT last: 40.8 min
  Tmax: 14.9 min
  k el: 0.000122 s⁻¹
[2]; spinal cord, sc
  Cmax: 96.6 ng/g
  MRT last: 38.4 min
  Tmax: 23.1 min
  k el: 0.000519 s⁻¹
[2]; i.p. 1 mg/kg
  spinal cord drug targeting efficiency: 0.63
[2]; p.o. 1 mg/kg
  spinal cord drug targeting efficiency: 4.42
[2]; s.c. 1 mg/kg
  spinal cord drug targeting efficiency: 0.77
[2]; [8]
  Alpha (hybrid first-order rate constant, distribution phase): 0.87 h⁻¹
  Beta (hybrid first-order rate constant, elimination phase): 0.19 h⁻¹
  CLD2_F (apparent total clearance of the drug after administration): 0.01 ng/(min ng/g)
  CL_F (apparent total body clearance of the drug): 5.15 ng/(min ng/g)
  K01 (absorption rate constant): 15.39 h⁻¹
  K12 (distribution rate constant): <0.01 h⁻¹
  K21 (redistribution rate constant): 0.19 h⁻¹
  V1_F (apparent volume of central compartment): 0.35 μg/(ng/g)
  V2_F (apparent volume of peripheral compartment): <0.01 μg/(ng/g)
[2]; [9]
  Alpha (hybrid first-order rate constant, distribution phase): 26.36 h⁻¹
  Beta (hybrid first-order rate constant, elimination phase): 0.27 h⁻¹
  CLD2_F (apparent total clearance of the drug after administration): 30.58 ng/(min ng/g)
  CL_F (apparent total body clearance of the drug): 1.52 ng/(min ng/g)
  K12 (distribution rate constant): 7.94 h⁻¹
  K21 (redistribution rate constant): 18.30 h⁻¹
  V1_F (apparent volume of central compartment): 0.23 μg/(ng/g)
  V2_F (apparent volume of peripheral compartment): 0.10 μg/(ng/g)
  Vss (apparent volume of distribution at a steady state): 0.33 μg/(ng/g)
[2]; [10]
  Alpha (hybrid first-order rate constant, distribution phase): 1.69 h⁻¹
  Beta (hybrid first-order rate constant, elimination phase): 0.26 h⁻¹
  CLD2_F (apparent total clearance of the drug after administration): 2.71 ng/(min ng/g)
  CL_F (apparent total body clearance of the drug): 2.33 ng/(min ng/g)
  K01 (absorption rate constant): 11.20 h⁻¹
  K12 (distribution rate constant): 0.51 h⁻¹
  K21 (redistribution rate constant): 1.00 h⁻¹
  V1_F (apparent volume of central compartment): 0.32 μg/(ng/g)
  V2_F (apparent volume of peripheral compartment): 0.16 μg/(ng/g)
[2]; [11]
  Alpha (hybrid first-order rate constant, distribution phase): 2.66 h⁻¹
  Beta (hybrid first-order rate constant, elimination phase): 0.22 h⁻¹
  CLD2_F (apparent total clearance of the drug after administration): 1.36 ng/(min ng/g)
  CL_F (apparent total body clearance of the drug): 3.68 ng/(min ng/g)
  K01 (absorption rate constant): 2.70 h⁻¹
  K12 (distribution rate constant): 0.69 h⁻¹
  K21 (redistribution rate constant): 0.32 h⁻¹
  V1_F (apparent volume of central compartment): 0.12 μg/(ng/g)
  V2_F (apparent volume of peripheral compartment): 0.26 μg/(ng/g)
[3]; ip
  AUC: 1800 ng·h/mL
  MRT last: 27.4 min
  k el: 0.00114 s⁻¹
[3]; iv
  AUC: 2510 ng·h/mL
  MRT last: 13.2 min
  k el: 0.00193 s⁻¹
[3]; po
  AUC: 227 ng·h/mL
  MRT last: 32.6 min
  k el: 0.000711 s⁻¹
[3]; sc
  AUC: 2240 ng·h/mL
  MRT last: 38.8 min
  k el: 0.000592 s⁻¹
[3]; i.p. 1 mg/kg single dose
  Alpha (hybrid first-order rate constant, distribution phase): 0.07 min⁻¹
  Beta (hybrid first-order rate constant, elimination phase): 0.03 min⁻¹
  CLD2_F (apparent total clearance of the drug from plasma after administration): <0.01 µL/min
  CL_F (apparent total body clearance of the drug from plasma): 0.16 µL/min
  K01 (absorption rate constant): 4.29 h⁻¹
  K12 (distribution rate constant): <0.001 h⁻¹
  K21 (redistribution rate constant): 2.00 h⁻¹
  V1_F (apparent volume of central compartment): <0.01 mL
  V2_F (apparent volume of peripheral compartment): <0.01 mL
[3]; i.v. 1 mg/kg single dose
  Alpha (hybrid first-order rate constant, distribution phase): 0.20 min⁻¹
  Beta (hybrid first-order rate constant, elimination phase): 0.05 min⁻¹
  CLD2_F (apparent total clearance of the drug from plasma after administration): 84.57 µL/min
  CL_F (apparent total body clearance of the drug from plasma): 199.16 µL/min
  K12 (distribution rate constant): 2.95 h⁻¹
  K21 (redistribution rate constant): 4.85 h⁻¹
  V1_F (apparent volume of central compartment): 1.72 mL
  V2_F (apparent volume of peripheral compartment): 1.05 mL
[3]; p.o. 1 mg/kg single dose
  Alpha (hybrid first-order rate constant, distribution phase): 0.04 min⁻¹
  Beta (hybrid first-order rate constant, elimination phase): 0.04 min⁻¹
  CLD2_F (apparent total clearance of the drug from plasma after administration): <0.01 µL/min
  CL_F (apparent total body clearance of the drug from plasma): 2.01 µL/min
  K01 (absorption rate constant): 2.92 h⁻¹
  K12 (distribution rate constant): <0.001 h⁻¹
  K21 (redistribution rate constant): 2.58 h⁻¹
  V1_F (apparent volume of central compartment): 0.05 mL
  V2_F (apparent volume of peripheral compartment): <0.01 mL
[3]; s.c. 1 mg/kg single dose
  Alpha (hybrid first-order rate constant, distribution phase): 0.04 min⁻¹
  Beta (hybrid first-order rate constant, elimination phase): 0.04 min⁻¹
  CLD2_F (apparent total clearance of the drug from plasma after administration): <0.01 µL/min
  CL_F (apparent total body clearance of the drug from plasma): 0.11 µL/min
  K01 (absorption rate constant): 2.28 h⁻¹
  K12 (distribution rate constant): <0.001 h⁻¹
  K21 (redistribution rate constant): 2.14 h⁻¹
  V1_F (apparent volume of central compartment): <0.01 mL
  V2_F (apparent volume of peripheral compartment): <0.01 mL
